According to paper PMC8851455 (ACS Omega, 2022):
Entries after “also recorded” stand apart in the source; their conditions may differ. Like-named read-outs stand apart in the source and are kept apart here.

How the values were obtained:
[1] = tested on: MCF-7 cells; experiment: MCF-7 cell proliferation assay; format: cell-based, human
Summary of the method: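 MCF-7 cells exposed to test compound or E2 at six concentrations from 10–12 to 10–7 M in EA-free medium. Proliferation read as MTT product absorbance at 570 nm. Three independent trials, each in triplicate. % RME2 = 100 × (OD test − OD VC)/(max OD E2 − OD VC). EC50 from curve fitting. EEF = EC50 of E2/EC50 of sample. One-way ANOVA with Dunnett's test versus E2 at each concentration.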

[2] = tested on: chicken embryo; experiment: Chicken embryonic assay; format: in vivo; details: egg injection, day 18
[3] = tested on: S. typhimurium TA98; experiment: Ames test, strain TA98; format: cell-based, Salmonella typhimurium
[4] = tested on: S. typhimurium TA100; experiment: Ames test, strain TA100; format: cell-based, Salmonella typhimurium
[5] = tested on: S. typhimurium tester strains (TA98, TA100, and TA102); experiment: Ames test, overall over three strains; format: cell-based, Salmonella typhimurium
[6] = tested on: S. typhimurium TA102
[7] = tested on: ERα; details: competing with E2; cited from earlier work
[8] = tested on: ERβ; details: competing with E2; cited from earlier work
[9] = tested on: MCF-7 cells; details: proliferative activity at 10^–7 to 10^–5 M; cited from earlier work
[10] = tested on: S. typhimurium; details: incorporation or preincubation Ames assays, 10–3333 μg/plate; cited from earlier work
[11] = tested on: zebrafish embryos; details: cited from earlier work
[12] = higher dose (0.5 mM: 450–500 μg/kg; E2 0.1 mM: 91 μg/kg)
[13] = lower dose (0.05 mM: 45–50 μg/kg; E2 0.01 mM: 9.1 μg/kg)
[14] = TA100 +S9, 5 × 10^–2 pmol/plate
[15] = TA100 +S9, 5 × 10^–3 pmol/plate
[16] = TA100 +S9, 5 × 10^–4 pmol/plate
[17] = TA100 +S9, 5 × 10^–5 pmol/plate
[18] = TA100 -S9, 5 × 10^–2 pmol/plate
[19] = TA100 -S9, 5 × 10^–3 pmol/plate
[20] = TA100 -S9, 5 × 10^–4 pmol/plate
[21] = TA100 -S9, 5 × 10^–5 pmol/plate
[22] = TA102 +S9, 5 × 10^–2 pmol/plate
[23] = TA102 +S9, 5 × 10^–3 pmol/plate
[24] = TA102 +S9, 5 × 10^–4 pmol/plate
[25] = TA102 +S9, 5 × 10^–5 pmol/plate
[26] = TA102 -S9, 5 × 10^–2 pmol/plate
[27] = TA102 -S9, 5 × 10^–3 pmol/plate
[28] = TA102 -S9, 5 × 10^–4 pmol/plate
[29] = TA102 -S9, 5 × 10^–5 pmol/plate

## O=c1c(-c2ccc(O)cc2)coc2cc(O)cc(O)c12 [genistein]
[1]; EC50 of E2 divided by that of the test compound
  EEF (estradiol equivalent factor): 0.08
[1]; Homo sapiens, MCF7
  EC50: 0.12 nM
[1]; highest % RME2 (relative maximum % E2) in test range 10^–12–10^–7 M
  max % RME2: 48%
[2]; [12]
  LSI (liver somatic index): 2.12 ± 0.14%
  malformation rate: 0.0%
  mortality rate: 50%
  number of dead chicken embryo: 5
  number of malformation chicken embryo: 0
  weights: embryo: 23.88 ± 2.02 g
  weights: heart: 0.20 ± 0.03 g
  weights: liver: 0.50 ± 0.09 g
[2]; [13]
  LSI (liver somatic index): 2.05 ± 0.44%
  REEW (ratio of embryo to egg weight): 0.41 ± 0.049
  malformation rate: 0.0%
  mortality rate: 40.0%
  number of dead chicken embryo: 4
  number of malformation chicken embryo: 0
  weights: embryo: 21.96 ± 0.73 g
  weights: heart: 0.17 ± 0.01 g
  weights: liver: 0.46 ± 0.10 g
[3]; TA98 +S9, 0.5 pmol/plate
  MI: 1.1
  number of revertants/plate (M ± SD): 26 ± 13 revertants/plate
[3]; TA98 +S9, 5 pmol/plate
  MI: 1.0
  number of revertants/plate (M ± SD): 23 ± 14 revertants/plate
[3]; TA98 +S9, 50 pmol/plate
  MI: 1.2
  number of revertants/plate (M ± SD): 28 ± 16 revertants/plate
[3]; TA98 +S9, 5 × 10^–2 pmol/plate
  MI: 1.2
  number of revertants/plate (M ± SD): 28 ± 5 revertants/plate
[3]; TA98 +S9, 5 × 10^–3 pmol/plate
  MI: 1.2
  number of revertants/plate (M ± SD): 28 ± 10 revertants/plate
[3]; TA98 +S9, 5 × 10^–4 pmol/plate
  MI: 1.0
  number of revertants/plate (M ± SD): 24 ± 8 revertants/plate
[3]; TA98 +S9, 5 × 10^–5 pmol/plate
  MI: 0.8
  number of revertants/plate (M ± SD): 19 ± 6 revertants/plate
[3]; TA98 -S9, 0.5 pmol/plate
  MI: 0.7
  number of revertants/plate (M ± SD): 15 ± 1 revertants/plate
[3]; TA98 -S9, 5 pmol/plate
  MI: 0.8
  number of revertants/plate (M ± SD): 18 ± 6 revertants/plate
[3]; TA98 -S9, 50 pmol/plate
  MI: 0.6
  number of revertants/plate (M ± SD): 13 ± 4 revertants/plate
[3]; TA98 -S9, 5 × 10^–2 pmol/plate
  MI: 0.7
  number of revertants/plate (M ± SD): 16 ± 2 revertants/plate
[3]; TA98 -S9, 5 × 10^–3 pmol/plate
  MI: 0.5
  number of revertants/plate (M ± SD): 11 ± 1 revertants/plate
[3]; TA98 -S9, 5 × 10^–4 pmol/plate
  MI: 0.6
  number of revertants/plate (M ± SD): 13 ± 6 revertants/plate
[3]; TA98 -S9, 5 × 10^–5 pmol/plate
  MI: 0.7
  number of revertants/plate (M ± SD): 15 ± 4 revertants/plate
[4]; TA100 +S9, 0.5 pmol/plate
  MI: 1.0
  number of revertants/plate (M ± SD): 307 ± 7 revertants/plate
[4]; TA100 +S9, 5 pmol/plate
  MI: 0.9
  number of revertants/plate (M ± SD): 301 ± 13 revertants/plate
[4]; TA100 +S9, 50 pmol/plate
  MI: 0.9
  number of revertants/plate (M ± SD): 296 ± 11 revertants/plate
[4]; [14]
  MI: 1.0
  number of revertants/plate (M ± SD): 308 ± 8 revertants/plate
[4]; [15]
  MI: 1.0
  number of revertants/plate (M ± SD): 313 ± 11 revertants/plate
[4]; [16]
  MI: 0.9
  number of revertants/plate (M ± SD): 301 ± 4 revertants/plate
[4]; [17]
  MI: 0.9
  number of revertants/plate (M ± SD): 294 ± 6 revertants/plate
[4]; TA100 -S9, 0.5 pmol/plate
  MI: 1.0
  number of revertants/plate (M ± SD): 103 ± 10 revertants/plate
[4]; TA100 -S9, 5 pmol/plate
  MI: 0.9
  number of revertants/plate (M ± SD): 96 ± 4 revertants/plate
[4]; TA100 -S9, 50 pmol/plate
  MI: 0.8
  number of revertants/plate (M ± SD): 80 ± 12 revertants/plate
[4]; [18]
  MI: 0.9
  number of revertants/plate (M ± SD): 97 ± 11 revertants/plate
[4]; [19]
  MI: 1.0
  number of revertants/plate (M ± SD): 100 ± 11 revertants/plate
[4]; [20]
  MI: 0.9
  number of revertants/plate (M ± SD): 94 ± 8 revertants/plate
[4]; [21]
  MI: 1.0
  number of revertants/plate (M ± SD): 98 ± 6 revertants/plate
[5]; 5 × 10^–5 to 50 pmol/plate, with or without S9
  Ames test outcome (signs of mutagenicity): did not significantly increase numbers at any strains and test concentrations; also recorded: did not demonstrate such a sign
[5]; highest MI from test range 5 × 10^–5 to 50 pmol/plate
  max MI value: 1.2
[6]; TA102 +S9, 0.5 pmol/plate
  MI: 1.1
  number of revertants/plate (M ± SD): 336 ± 17 revertants/plate
[6]; TA102 +S9, 5 pmol/plate
  MI: 1.0
  number of revertants/plate (M ± SD): 299 ± 4 revertants/plate
[6]; TA102 +S9, 50 pmol/plate
  MI: 1.1
  number of revertants/plate (M ± SD): 324 ± 28 revertants/plate
[6]; [22]
  MI: 1.0
  number of revertants/plate (M ± SD): 311 ± 18 revertants/plate
[6]; [23]
  MI: 1.0
  number of revertants/plate (M ± SD): 312 ± 13 revertants/plate
[6]; [24]
  MI: 0.9
  number of revertants/plate (M ± SD): 285 ± 10 revertants/plate
[6]; [25]
  MI: 0.9
  number of revertants/plate (M ± SD): 290 ± 4 revertants/plate
[6]; TA102 -S9, 0.5 pmol/plate
  MI: 1.0
  number of revertants/plate (M ± SD): 247 ± 18 revertants/plate
[6]; TA102 -S9, 5 pmol/plate
  MI: 0.9
  number of revertants/plate (M ± SD): 240 ± 8 revertants/plate
[6]; TA102 -S9, 50 pmol/plate
  MI: 0.8
  number of revertants/plate (M ± SD): 215 ± 27 revertants/plate
[6]; [26]
  MI: 0.9
  number of revertants/plate (M ± SD): 222 ± 30 revertants/plate
[6]; [27]
  MI: 0.8
  number of revertants/plate (M ± SD): 198 ± 8 revertants/plate
[6]; [28]
  MI: 0.8
  number of revertants/plate (M ± SD): 196 ± 20 revertants/plate
[6]; [29]
  MI: 0.8
  number of revertants/plate (M ± SD): 207 ± 5 revertants/plate
[7]
  binding affinity for ERα: 4%
[8]
  binding affinity for ERβ: 87%
[9]
  concentration of maximum proliferative activity in MCF-7 cells: 10^–6 M
[10]
  mutagenic activity in Ames assays: No mutagenic activity
[11]; at 1–50 μM
  developmental toxicity in zebrafish model: showing developmental toxicity
[11]; exposure at 0.025 to 0.1 mM
  survival rate for zebrafish embryos: significantly decreased the survival rate
